# Measured values: article PMC12808645 (Nature Communications, 2025)
# Assays:
# Nan-Iav(∆697-C) = assay type: cell-based, Halyomorpha halys; settings: 1 mM Ca2+, Δ C-ter (Iav∆(697-986))
# Nan-IavW701A = assay: Whole-cell electrophysiology, Nan-IavW701A; assay type: cell-based, Halyomorpha halys; settings: 1 mM Ca2+
# Nan-IavY325A = assay type: binding, Halyomorpha halys
# Drosophila Nan-Iav = settings: cited from earlier work
# stink bug Nan-Iav [1] = assay type: binding, Halyomorpha halys
# stink bug Nan-Iav [2] = target: stink bug Nan-Iav; design: species or system Halyomorpha halys; settings: read-out: [3H]-AP binding Kd
# Nan only, WT = assay: [3H]-AP binding to Nan-only membranes, WT; design: species or system Halyomorpha halys; settings: read-out: [3H]-AP binding Kd
# Outline: (§1)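 Nan expressed in HEK293S GnTI- suspension cells (1–1.5 M/mL) by 3% (v/v) baculovirus, ~1 day at 37 °C then 48 h at 25 °C. Membranes were made by sonication and spun at 300 × g 10 min then 50,000 × g 2 h. Saturation binding used 60–100 µg membranes with [3H]-AP in pH 7.4 HEPES binding buffer (CaCl2, MgCl2, 0.0025% Tween-20), 3 h at room temperature. Samples were filtered on 0.1% PEI-treated filters, washed thrice with ice-cold buffer, and counted by scintillation. Nonspecific binding was set with 500-fold excess unlabeled AP.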
# Nan only, Y177A = assay: [3H]-AP binding to Nan-only membranes, Y177A; design: species or system Halyomorpha halys
# Outline: as §1
# Nan only, Y172A = assay: [3H]-AP binding to Nan-only membranes, Y172A; design: species or system Halyomorpha halys; settings: NanY172A
# Outline: as §1
smiles,measurement,setting,value
[Ca+2] [Ca^2+],% inhibition of inward current,Nan-Iav(∆697-C),~ 10%
same,% inhibition of inward current,Nan-IavW701A,~ 10%
"NC(=O)c1cccnc1 [NAM, nicotinamide]",NAM binding (in words),Nan-IavY325A,eliminated NAM binding
same,EC50,Drosophila Nan-Iav,14 µM
"CC1=NNC(=O)N(/N=C/c2cccnc2)C1 [PM, pymetrozine]",binding mode versus [3H]-AP,stink bug Nan-Iav [1],competitive binding
C[C@]1(COC(=O)C2CC2)[C@@H]2C[C@H](O)[C@@]3(C)Oc4cc(-c5cccnc5)oc(=O)c4[C@H](O)[C@@H]3[C@@]2(C)CC[C@@H]1OC(=O)C1CC1 [[^3H]-AP],Kd,stink bug Nan-Iav [2],0.017 nM
same,Kd,"Nan only, WT",0.089 nM
same,[3H]-AP binding Kd,"Nan only, Y177A",lacks measurable binding
same,higher [3H]-AP Kd compared to WT Nan,"Nan only, Y172A",7.5 fold
